The record followed here is ChEMBL document CHEMBL3400028, “Evaluation of Aconitum diterpenoid alkaloids as antiproliferative agents” (2015).

As a reminder, the GI50 is the concentration that inhibits growth by half. Low values mean more potent growth inhibition, high ones less potent growth inhibition.

Holding throughout (format): functional
Assay [1] in a line: Selectivity ratio of GI50 for human KB cells to GI50 for multidrug-resistant P-gp expressing human KBVIN cells. Put shortly:
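Ratio of GI50 in parental KB to GI50 in P-gp-overexpressing KB-VIN. […] KB-VIN cells were grown 7–10 days without vincristine before the assay.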

The subject of assay [2] is A549. Briefly: Antiproliferative activity against human A549 cells by sulforhodamine B assay. Put shortly: (§1)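 Cells in RPMI 1640 (25 mM HEPES, 2 mM L-glutamine, 10% heat-inactivated FBS, antibiotics) at 37 °C, 5% CO2. Seeded at 3–5 × 10³/well with graded concentrations, paclitaxel as assay control, for 72 h. TCA-fixed, stained with 0.04% SRB, dye dissolved in 10 mM Tris, A515 read. GI50 is the concentration halving absorbance versus untreated cells; three or more experiments.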

The test system of assay [3] is DU-145. Briefly: Antiproliferative activity against human DU145 cells by sulforhodamine B assay. Put shortly: as §1
A general note: In SRB staining, fixed cells bind dye roughly in proportion to their protein.

Assay [4] is described as follows: Antiproliferative activity against multidrug-resistant P-gp expressing human KBVIN cells by sulforhodamine B assay. Put shortly: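 Vincristine-resistant KB subline kept in 100 nM vincristine, then grown 7–10 days without it before testing. RPMI 1640 with 10% FBS, 37 °C, 5% CO2. 3–5 × 10³ cells/well exposed 72 h to a concentration series, paclitaxel as assay control. SRB staining after TCA fixation, A515 read. GI50 is the 50% absorbance reduction versus untreated cells; three or more experiments.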

The subject of assay [5] is KB. Briefly: Antiproliferative activity against human KB cells by sulforhodamine B assay. Summed up: as §1

For the compound `C=C1[C@H]2C[C@H]3C4N5C[C@]6(C)CCC[C@]47[C@H]([C@H]2OC(=O)c2ccccc2)C3(C[C@]5(OC(=O)c2ccccc2)[C@H]67)[C@@H]1O`, the RatioGI50 in assay [1] amounted to 10. For the same compound, the concentration for 50% growth inhibition (GI50) in assay [2], in assay [3], in assay [4] and in assay [5] was 10 µM throughout.

Regarding `C=C1[C@H]2C[C@H]3C4N5C[C@]6(C)CCC[C@]47[C@H]([C@H]2OC(=O)c2ccc(OC)cc2)C3(C[C@]5(O)[C@H]67)[C@@H]1O`, in assay [1], the RatioGI50 is recorded as 10. Further, the GI50 in assay [2], in assay [3], in assay [4] and in assay [5] was 10 µM in each case.

In the case of `C=C1[C@H]2C[C@H]3C4N5C[C@]6(C)CCC[C@]47[C@H]([C@H]2O)C3(C[C@]5(OC(=O)/C=C/c2ccccc2)[C@H]67)[C@@H]1O`, in assay [1], the RatioGI50 was >20. Moreover, the GI50 in assay [2], in assay [3], in assay [4] and in assay [5] was > 20 µM each time.

For `C=C1[C@H]2C[C@H]3C4N5C[C@]6(C)CCC[C@]47[C@H]([C@H]2O)C3(C[C@]5(OC(=O)c2ccccc2)[C@H]67)[C@@H]1O`, the RatioGI50 in assay [1] is given as >20. Besides, the 50% growth inhibitory concentration (GI50) in assay [2], in assay [3], in assay [4] and in assay [5] was > 20 µM in each case.

As to `C=C1[C@H]2C[C@H]3C4N5C[C@]6(C)CCC[C@]47[C@H]([C@H]2O)C3(C[C@]5(OC(=O)c2ccc(OC)cc2)[C@H]67)[C@@H]1O`, the RatioGI50 in assay [1] is >20. The GI50 in assay [2], in assay [3], in assay [4] and in assay [5] was > 20 µM in each case.

Turning to `C=C1[C@H]2C[C@@H]3C4N5C[C@]6(C)CCC[C@@]47[C@@H]6[C@@]5(O)C[C@]3([C@@H]1OC(C)=O)[C@H]7[C@H]2O`, the GI50 in assay [2], in assay [3], in assay [4] and in assay [5] was > 20 µM throughout.

Turning to `C=C1[C@H]2C[C@@H]3C4N5C[C@]6(C)CCC[C@@]47[C@@H]6[C@@]5(O)C[C@]3([C@@H]1OC(C)=O)[C@H]7[C@H]2OC(C)=O`, the GI50 in assay [2], in assay [3], in assay [4] and in assay [5] was > 20 µM in each case.

Regarding `C=C1[C@H]2C[C@@H]3C4N(C(C)=O)C[C@]5(C)CCC[C@@]46[C@@H]5C(=O)C[C@]3([C@@H]1OC(C)=O)[C@H]6[C@H]2OC(C)=O` (some centres not stated), the GI50 in assay [2], in assay [3], in assay [4] and in assay [5] was > 20 µM each time.

As to `C=C1[C@H]2C[C@@H]3C4N5C[C@]6(C)CCC[C@@]47[C@@H]6[C@@]5(O)C[C@]3([C@@H]1OC(=O)c1ccccc1)[C@H]7[C@H]2OC(=O)c1ccccc1`, the RatioGI50 in assay [1] was found to be 0.82. The GI50 came out at 8.8 µM in assay [2], 7.6 µM in assay [3], 6.3 µM in assay [4] and 5.2 µM in assay [5].

In the case of `C=C1[C@H]2C[C@@H]3C4N5C[C@]6(C)CCC[C@@]47[C@@H]6[C@@]5(OC(=O)c4ccc(OC)cc4)C[C@]3([C@@H]1O)[C@H]7[C@H]2OC(=O)c1ccc(OC)cc1`, the RatioGI50 in assay [1] is given as >20. The GI50 in assay [2], in assay [3], in assay [4] and in assay [5] was > 20 µM throughout.

For the compound `C=C1[C@H]2C[C@@H]3C4N5C[C@]6(C)CCC[C@@]47[C@@H]6[C@@]5(OC(=O)c4ccc(OC)cc4)C[C@]3([C@@H]1OC(=O)c1ccc(OC)cc1)[C@H]7[C@H]2O`, the RatioGI50 in assay [1] is on record as >20. For the same compound, the GI50 in assay [2], in assay [3], in assay [4] and in assay [5] was > 20 µM throughout.

For the compound `C=C1[C@H]2C[C@@H]3C4N5C[C@]6(C)CCC[C@@]47[C@@H]6[C@@]5(O)C[C@]3([C@@H]1OC(=O)c1ccc(OC)c(OC)c1)[C@H]7[C@H]2O`, in assay [1], the RatioGI50 is on record as >20. In addition, the GI50 in assay [2], in assay [3], in assay [4] and in assay [5] was > 20 µM in each case.

As for `C=C1[C@H]2C[C@@H]3C4N5C[C@]6(C)CCC[C@@]47[C@@H]6[C@@]5(OC(=O)c4ccc(OC)c(OC)c4)C[C@]3([C@@H]1O)[C@H]7[C@H]2OC(=O)c1ccc(OC)c(OC)c1`, the RatioGI50 in assay [1] amounted to 10. Further, the GI50 in assay [2], in assay [3], in assay [4] and in assay [5] was 10 µM each time.

Regarding `C=C1[C@H]2C[C@@H]3C4N5C[C@]6(C)CCC[C@@]47[C@@H]6[C@@]5(OC(=O)c4ccc(OC)c(OC)c4)C[C@]3([C@@H]1OC(=O)c1ccc(OC)c(OC)c1)[C@H]7[C@H]2O`, the RatioGI50 in assay [1] was found to be 10. Moreover, the GI50 in assay [2], in assay [3], in assay [4] and in assay [5] was 10 µM each time.

`C=C1[C@H]2C[C@@H]3C4N5C[C@]6(C)CCC[C@@]47[C@@H]6[C@@]5(OC(=O)c4ccc([N+](=O)[O-])cc4)C[C@]3([C@@H]1O)[C@H]7[C@H]2O`: the RatioGI50 in assay [1] is >20. Also, the GI50 in assay [2], in assay [3], in assay [4] and in assay [5] was > 20 µM throughout.

As for `C=C1[C@H]2C[C@@H]3C4N5C[C@]6(C)CCC[C@@]47[C@@H]6[C@@]5(O)C[C@]3([C@@H]1O)[C@H]7[C@H]2OC(=O)c1ccc([N+](=O)[O-])cc1`, the RatioGI50 in assay [1] was 1. The GI50 turned out to be 5.8 µM in assay [2], 7.2 µM in assay [3], 6.4 µM in assay [4] and 6.4 µM in assay [5].

On to `C=C1[C@H]2C[C@@H]3C4N5C[C@]6(C)CCC[C@@]47[C@@H]6[C@@]5(O)C[C@]3([C@@H]1OC(=O)c1ccc([N+](=O)[O-])cc1)[C@H]7[C@H]2O`, for which the RatioGI50 in assay [1] is >20. The GI50 in assay [2], in assay [3], in assay [4] and in assay [5] was > 20 µM throughout.

As for `C=C1[C@H]2C[C@@H]3C4N5C[C@]6(C)CCC[C@@]47[C@@H]6[C@@]5(OC(=O)c4ccc([N+](=O)[O-])cc4)C[C@]3([C@@H]1OC(=O)c1ccc([N+](=O)[O-])cc1)[C@H]7[C@H]2O`, the RatioGI50 in assay [1] is >20. Moreover, the GI50 in assay [2], in assay [3], in assay [4] and in assay [5] was > 20 µM in each case.

As to `C=C1[C@H]2C[C@@H]3C4N5C[C@]6(C)CCC[C@@]47[C@@H]6[C@@]5(OC(=O)c4ccc([N+](=O)[O-])cc4)C[C@]3([C@@H]1OC(=O)c1ccc([N+](=O)[O-])cc1)[C@H]7[C@H]2OC(=O)c1ccc([N+](=O)[O-])cc1`, the RatioGI50 in assay [1] is listed as >20. The GI50 in assay [2], in assay [3], in assay [4] and in assay [5] was > 20 µM throughout.

Take `C=C1[C@H]2C[C@@H]3C4N5C[C@]6(C)CCC[C@@]47[C@@H]6[C@@]5(O)C[C@]3([C@@H]1OC(=O)c1cccc([N+](=O)[O-])c1)[C@H]7[C@H]2OC(=O)c1cccc([N+](=O)[O-])c1`: the RatioGI50 in assay [1] was 0.99. The concentration for 50% growth inhibition (GI50) was 5 µM in assay [2], 5.2 µM in assay [3], 5.6 µM in assay [4] and 5.6 µM in assay [5].

Consider `C=C1[C@H]2C[C@@H]3C4N5C[C@]6(C)CCC[C@@]47[C@@H]6[C@@]5(O)C[C@]3([C@@H]1O)[C@H]7[C@H]2OC(=O)c1cccc(C(F)(F)F)c1`, for which the RatioGI50 in assay [1] came to 1.5. Moreover, the GI50 turned out to be 6.8 µM in assay [2], 7.7 µM in assay [3], 6.2 µM in assay [4] and 8.9 µM in assay [5].

Turning to `C=C1[C@H]2C[C@@H]3C4N5C[C@]6(C)CCC[C@@]47[C@@H]6[C@@]5(OC(=O)c4cccc(C(F)(F)F)c4)C[C@]3([C@@H]1O)[C@H]7[C@H]2OC(=O)c1cccc(C(F)(F)F)c1`, the RatioGI50 in assay [1] is >20. Also, the GI50 in assay [2], in assay [3], in assay [4] and in assay [5] was > 20 µM each time.

As to `C=C1[C@H]2C[C@@H]3C4N5C[C@]6(C)CCC[C@@]47[C@@H]6[C@@]5(O)C[C@]3([C@@H]1O)[C@H]7[C@H]2OC(=O)c1ccc(C(F)(F)F)cc1`, in assay [1], the RatioGI50 came out at 10. The 50% growth inhibitory concentration (GI50) in assay [2], in assay [3], in assay [4] and in assay [5] was 10 µM each time.

Consider `C=C1[C@H]2C[C@H]3C4N5C[C@]6(C)CCC[C@]47[C@H]([C@H]2OC(=O)c2ccc(OC)c(OC)c2)C3(C[C@]5(O)[C@H]67)[C@@H]1O`, for which, in assay [1], the RatioGI50 is 10. In addition, the GI50 in assay [2], in assay [3], in assay [4] and in assay [5] was 10 µM each time.
